Active and inactive are the calls of the source. No cut-off for these calls is given here.
Columns and labels:
[1] = system: Jurkat; assay: Cytotoxicity against human Jurkat cells assessed as growth inhibition at 25 uM after 24 hrs by trypan blue exclusion assay; type: functional, cell-based
Procedure, shortened: (§1)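 Trypan blue counting of proliferation (cells/mL) and viability. Exponential-phase cells were seeded at 200,000 cells/mL in RPMI 1640 with 10% heat-inactivated FCS at 37 °C and 5% CO2. They were treated from 50 mM DMSO stocks against DMSO-matched controls and read at 24, 48 and 72 h (PBMCs at 24 and 48 h).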

[2] = system: Jurkat; assay: Cell cycle arrest in human Jurkat cells assessed as accumulation at G0/G1 phase at 50 uM at 8 hrs by propidium iodide staining-based flow cytometric analysis; type: functional
Procedure, shortened: (§2)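 Cells in exponential phase at 200,000 cells/mL in RPMI 1640 with 10% heat-inactivated FCS, 37 °C, 5% CO2, treated from DMSO stocks alongside DMSO vehicle controls. Cell cycle distribution was analysed at time points between 8 and 72 h.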

[3] = system: Jurkat; assay: Cytotoxicity against human Jurkat cells assessed as growth inhibition at 10 uM after 48 hrs by trypan blue exclusion assay; type: functional, cell-based; procedure, shortened: as §1
[4] = system: Jurkat; assay: Cytotoxicity against human Jurkat cells assessed as reduction of cell viability at 50 uM after 24 hrs by trypan blue exclusion assay; type: functional, cell-based; procedure, shortened: as §1
[5] = target: T1, Nuclear factor NF-kappa-B complex (Homo sapiens) (UniProt Q00653+P19838+Q04206); assay: Inhibition of NF-kappaB transactivation in TNF-alpha-stimulated human K562 cells preincubated for 2 hrs followed by TNF-alpha challenge measured after 6 hrs by dual luciferase reporter gene assay; type: cell-based
T1 sequence (Q00653 whole entry, looked up, one chain of several): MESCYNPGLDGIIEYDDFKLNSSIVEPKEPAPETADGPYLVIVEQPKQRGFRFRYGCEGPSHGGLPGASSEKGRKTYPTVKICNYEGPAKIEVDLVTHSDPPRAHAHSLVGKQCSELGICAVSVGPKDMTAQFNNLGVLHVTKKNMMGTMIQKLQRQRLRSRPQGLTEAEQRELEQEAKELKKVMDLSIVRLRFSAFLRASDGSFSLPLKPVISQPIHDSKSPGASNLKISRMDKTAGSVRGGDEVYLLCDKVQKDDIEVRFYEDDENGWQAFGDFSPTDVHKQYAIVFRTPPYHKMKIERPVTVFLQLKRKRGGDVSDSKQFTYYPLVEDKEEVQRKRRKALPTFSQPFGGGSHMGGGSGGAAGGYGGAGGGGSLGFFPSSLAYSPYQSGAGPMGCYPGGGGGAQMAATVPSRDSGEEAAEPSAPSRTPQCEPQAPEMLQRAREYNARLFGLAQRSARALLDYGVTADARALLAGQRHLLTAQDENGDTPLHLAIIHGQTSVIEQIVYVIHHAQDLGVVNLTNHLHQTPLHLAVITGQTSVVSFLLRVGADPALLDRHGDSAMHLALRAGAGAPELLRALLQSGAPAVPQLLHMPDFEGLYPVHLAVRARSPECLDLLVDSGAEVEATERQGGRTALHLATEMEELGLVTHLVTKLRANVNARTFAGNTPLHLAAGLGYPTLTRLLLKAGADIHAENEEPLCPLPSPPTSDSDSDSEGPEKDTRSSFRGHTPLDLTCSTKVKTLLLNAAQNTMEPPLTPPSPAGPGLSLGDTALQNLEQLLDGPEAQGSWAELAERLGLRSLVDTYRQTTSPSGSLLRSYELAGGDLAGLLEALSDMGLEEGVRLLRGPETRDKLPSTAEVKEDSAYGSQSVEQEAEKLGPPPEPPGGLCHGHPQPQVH
T1 sequence (Q04206 whole entry, looked up, one chain of several): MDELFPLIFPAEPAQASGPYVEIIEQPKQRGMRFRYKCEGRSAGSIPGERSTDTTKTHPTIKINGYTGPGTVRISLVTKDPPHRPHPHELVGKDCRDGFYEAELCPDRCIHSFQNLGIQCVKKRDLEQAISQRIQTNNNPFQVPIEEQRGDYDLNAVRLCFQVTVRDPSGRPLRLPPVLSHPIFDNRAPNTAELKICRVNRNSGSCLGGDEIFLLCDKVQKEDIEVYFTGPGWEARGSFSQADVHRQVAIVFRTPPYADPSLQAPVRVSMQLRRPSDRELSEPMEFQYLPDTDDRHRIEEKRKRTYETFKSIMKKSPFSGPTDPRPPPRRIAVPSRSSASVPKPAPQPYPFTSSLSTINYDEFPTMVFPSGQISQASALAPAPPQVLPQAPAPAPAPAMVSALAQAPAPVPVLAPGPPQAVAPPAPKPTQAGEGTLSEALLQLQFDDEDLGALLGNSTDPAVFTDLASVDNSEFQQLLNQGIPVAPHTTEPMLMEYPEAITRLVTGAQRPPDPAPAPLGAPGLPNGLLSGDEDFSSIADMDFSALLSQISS
Procedure, shortened: (§3)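 Cells co-transfected with 5 µg of a firefly luciferase reporter carrying five consensus NF-κB sites plus 5 µg of a Renilla TK control plasmid. 24 h later, compound for 2 h, then ± 20 ng/ml TNF-α for 6 h more. Firefly:Renilla ratio, TNF-α-only cells set to 100%. Three independent measurements in quadruplicate.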

[6] = target: T2, NF-kappa-B inhibitor alpha (Homo sapiens) (UniProt P25963); assay: Inhibition of IkappaB-alpha degradation in TNF-alpha-stimulated human Jurkat cells at 40 uM preincubated for 2 hrs followed by TNF-alpha challenge measured after 2 to 90 mins by Western blot analysis; type: cell-based
T2 sequence (whole entry): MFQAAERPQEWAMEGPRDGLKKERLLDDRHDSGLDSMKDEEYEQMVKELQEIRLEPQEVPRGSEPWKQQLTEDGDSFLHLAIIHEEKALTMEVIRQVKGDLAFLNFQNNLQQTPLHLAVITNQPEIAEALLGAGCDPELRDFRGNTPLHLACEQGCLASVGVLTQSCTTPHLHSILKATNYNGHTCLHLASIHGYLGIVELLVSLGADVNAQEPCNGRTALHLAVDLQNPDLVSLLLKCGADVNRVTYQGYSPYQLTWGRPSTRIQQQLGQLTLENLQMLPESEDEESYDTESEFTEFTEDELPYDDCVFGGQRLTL
Procedure, shortened: (§4)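 JURKAT cells pretreated 2 h with 40 µM compound, then ± 20 ng/ml TNF-α for the indicated times. Cytoplasmic and nuclear fractions immunoblotted; loading and fraction purity checked with lamin B and α-tubulin. Blots representative of three independent experiments.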

[7] = system: PBMC; assay: Cytotoxicity against human PBMC assessed as effect on cell viability at >100 uM after 24 to 48 hrs by trypan blue exclusion assay; type: cell-based; procedure, shortened: as §1
[8] = system: Jurkat; assay: Cytotoxicity against human Jurkat cells assessed as growth inhibition at 50 uM after 24 to 72 hrs by trypan blue exclusion assay; type: functional, cell-based; procedure, shortened: as §1
[9] = system: K652; assay: Cytotoxicity against human […] cells assessed as growth inhibition at 25 uM after 24 hrs by trypan blue exclusion assay; type: functional, cell-based; procedure, shortened: as §1
[10] = target: Transcription factor p65 (Homo sapiens) (UniProt Q04206); assay: Inhibition of NF-kappaB p65 subunit translocation from cytoplasm to nucleus in TNF-alpha-stimulated human Jurkat cells at 40 uM preincubated for 2 hrs followed by TNF-alpha challenge measured after 2 to 90 mins by Western blot analysis; type: cell-based; procedure, shortened: as §4
Chain of Transcription factor p65 (Homo sapiens) (Q04206 whole entry): as the sequence (Q04206 whole entry, looked up, one chain of several) above

[11] = target: T1, Nuclear factor NF-kappa-B complex (Homo sapiens); assay: Inhibition of NF-kappaB transactivation in TNF-alpha-stimulated human Jurkat cells preincubated for 2 hrs followed by TNF-alpha challenge measured after 6 hrs by dual luciferase reporter gene assay; type: cell-based; procedure, shortened: as §3
[12] = target: T1, Nuclear factor NF-kappa-B complex (Homo sapiens); assay: Inhibition of NF-kappaB in human K562 cells assessed as reduction of TNF-alpha-induced ICAM1 mRNA expression preincubated for 2 hrs followed by TNF-alpha challenge measured after 6 hrs by qRT-PCR analysis; type: cell-based
Procedure, shortened: (§5)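 K-562 cells given compound for 2 h, then cultured ± 20 ng/ml TNF-α for 6 h. Total RNA analysed by qRT-PCR with ICAM1- and CFLAR-specific primers, expressed as target/β-actin mRNA ratio; mean ± SD of 3 independent experiments.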

[13] = target: T3, Nuclear factor NF-kappa-B p105 subunit (Homo sapiens) (UniProt P19838); assay: Inhibition of NF-kappaB p50 subunit translocation from cytoplasm to nucleus in TNF-alpha-stimulated human Jurkat cells at 40 uM preincubated for 2 hrs followed by TNF-alpha challenge measured after 2 to 90 mins by Western blot analysis; type: cell-based; procedure, shortened: as §4
T3 sequence (whole entry): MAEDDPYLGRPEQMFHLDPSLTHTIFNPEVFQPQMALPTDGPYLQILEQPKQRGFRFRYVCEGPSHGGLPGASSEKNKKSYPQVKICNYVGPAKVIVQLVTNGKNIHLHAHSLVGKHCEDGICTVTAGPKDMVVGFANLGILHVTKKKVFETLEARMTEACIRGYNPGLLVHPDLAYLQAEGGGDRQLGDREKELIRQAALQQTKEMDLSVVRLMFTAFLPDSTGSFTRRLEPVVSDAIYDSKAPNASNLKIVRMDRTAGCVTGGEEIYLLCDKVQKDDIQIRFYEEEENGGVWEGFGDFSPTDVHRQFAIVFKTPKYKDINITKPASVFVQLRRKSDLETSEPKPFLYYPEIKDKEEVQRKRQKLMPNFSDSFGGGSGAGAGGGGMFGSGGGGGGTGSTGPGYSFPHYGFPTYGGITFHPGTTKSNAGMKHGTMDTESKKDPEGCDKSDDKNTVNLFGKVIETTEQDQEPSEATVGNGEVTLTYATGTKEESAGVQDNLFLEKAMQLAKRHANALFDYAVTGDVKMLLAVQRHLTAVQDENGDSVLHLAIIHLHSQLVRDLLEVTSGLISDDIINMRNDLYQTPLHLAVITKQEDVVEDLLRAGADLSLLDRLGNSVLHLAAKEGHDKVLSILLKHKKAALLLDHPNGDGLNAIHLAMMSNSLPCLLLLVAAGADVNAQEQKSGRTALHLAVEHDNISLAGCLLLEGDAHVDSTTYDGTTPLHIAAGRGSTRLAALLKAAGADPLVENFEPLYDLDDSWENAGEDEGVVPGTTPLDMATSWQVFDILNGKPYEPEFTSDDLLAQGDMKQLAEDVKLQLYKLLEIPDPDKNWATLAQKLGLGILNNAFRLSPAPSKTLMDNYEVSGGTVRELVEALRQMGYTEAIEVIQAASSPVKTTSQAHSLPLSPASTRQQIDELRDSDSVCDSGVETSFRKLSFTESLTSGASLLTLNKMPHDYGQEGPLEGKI

[14] = target: T1, Nuclear factor NF-kappa-B complex (Homo sapiens); assay: Inhibition of NF-kappaB in human K562 cells assessed as reduction of TNF-alpha-induced CFLAR mRNA expression preincubated for 2 hrs followed by TNF-alpha challenge measured after 6 hrs by qRT-PCR analysis; type: cell-based; procedure, shortened: as §5
[15] = Cell cycle arrest in human […] cells assessed as accumulation at G0/G1 phase at 25 uM measured at 24 hrs by propidium iodide staining-based flow cytometric analysis; type: functional; procedure, shortened: as §2
[16] = target: T1, Nuclear factor NF-kappa-B complex (Homo sapiens); assay: Inhibition of NF-kappaB transactivation in TNF-alpha-stimulated human K562 cells at 10 to 100 uM preincubated for 2 hrs followed by TNF-alpha challenge measured after 6 hrs by dual luciferase reporter gene assay; type: cell-based; procedure, shortened: as §3
[17] = system: K562; assay: Cytotoxicity against human K562 cells assessed as growth inhibition at 10 to 100 uM after 24 to 72 hrs by trypan blue exclusion assay; type: functional, cell-based; procedure, shortened: as §1

Row | Structure (SMILES) | growth inhibition (GI) [1] | Activity [2] | growth inhibition (GI) [3] | Activity [4] | inhibition [5] | inhibition [6] | Activity [7] | growth inhibition (GI) [8] | growth inhibition (GI) [9] | inhibition [10] | inhibition [11] | inhibition [12] | inhibition [13] | inhibition [14] | Activity [15] | inhibition [16] | growth inhibition (GI) [17]
1 | O=C(CC(c1c(O)c2ccccc2oc1=O)c1c(O)c2ccccc2oc1=O)c1ccccc1O | Active | Active | Active | Active | Dose-dependent effect | Active | Non-toxic | Active | Active | Active | Dose-dependent effect | Dose-dependent effect | Active | Dose-dependent effect | Active |  | 
2 | CCC(=O)c1ccccc1O |  |  |  |  |  |  |  |  |  |  |  |  |  |  |  | inactive | inactive
3 | O=c1cc(O)c2ccccc2o1 |  |  |  |  |  |  |  |  |  |  |  |  |  |  |  | inactive | inactive

Reference: ChEMBL document CHEMBL3259651, “Bis(4-hydroxy-2H-chromen-2-one): synthesis and effects on leukemic cell lines proliferation and NF-κB regulation” (Bioorg Med Chem, 2014)
